The record followed here is ChEMBL document CHEMBL1133685, “Synthesis of new 2,6-prolylxylidide analogues of tocainide as stereoselective blockers of voltage-gated Na(+) channels with increased potency and improved use-dependent activity” (J Med Chem, 2000).

The nature of assay [1]: Half maximal concentration for producing a tonic block in skeletal muscle fibers (block of sodium channel at resting conditions evaluated during infrequent depolarizing pulses). Type of assay: functional, tissue-based, Muscle tissue. In a few lines:
(§1)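 Four-pool grease-gap voltage clamp on single skeletal muscle fibers; the central pool held external solution (mM: NaCl 77, choline Cl 38, CaCl2 1.8, KCl 2.5, Na2HPO4 2.15, NaH2PO4 0.85) with drug added. Recordings at 10 °C after 10 min equilibration, holding potential -100 mV, 10-ms test pulses to -20 mV. IC50 for I_Namax block came from a logistic fit of concentration-response data, 3-7 fibers per point, mean ± SEM.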

Assay [2] in a line: In vitro potential anti-myotonic activity as potency in phasic block in relation to tocainide (tocainide = 1). Type of assay: functional. In a few lines:
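Phasic block was measured at 10 Hz by voltage clamp of skeletal muscle fiber Na+ current at 10 °C, holding potential -100 mV, pulses to -20 mV. The IC50 came from a logistic concentration-response fit, and potency was expressed relative to tocainide (tocainide = 1).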

Assay [3] in a line: Ratio of IC50 tonic block to IC50 phasic block. Type of assay: functional.
Assay [4] in a line: Half maximal concentration for producing a phasic block in skeletal muscle fibers (cumulative sodium current reduction at 10 Hz stimulations frequency). Type of assay: functional, tissue-based, Muscle tissue. In a few lines:
as §1

Turning to `Cc1cccc(C)c1N(C)C(=O)[C@H]1CCCN1C`, the IC50 in assay [1] was above 500 µM; in assay [4], 440 µM. The molecule further came in with an Activity in assay [2] of 0.6. In addition, the Ratio in assay [3] is above 1.1.
As for `Cc1cccc(C)c1N(C)C(=O)[C@@H]1CCCN1`, the half-maximal inhibitory concentration (IC50) in assay [1] is 104 µM; in assay [4], 67 µM. The molecule also showed an Activity in assay [2] of 3. For the same molecule, the Ratio in assay [3] amounted to 1.5.
With `Cc1cccc(C)c1NC(=O)[C@H]1CCCN1C`, the half-inhibitory concentration (IC50) in assay [1] was 300 µM; in assay [4], 100 µM. In assay [2], this molecule displayed an Activity of 2.7. In assay [3], the Ratio was found to be 3.
The matching figures for `Cc1cccc(C)c1NC(=O)[C@H]1CCCN1`: 110 µM, 13 µM, 21 and 8.5.
The matching figures for `Cc1cccc(C)c1NC(=O)[C@@H]1CCCN1C`: 106 µM, 28 µM, 8 and 3.4.
For `Cc1cccc(C)c1N(C)C(=O)[C@@H]1CCCN1C`, the IC50 turned out to be 286 µM in assay [1] and 198 µM in assay [4]. For the same molecule, the Activity in assay [2] worked out at 1.1. The Ratio in assay [3] turned out to be 1.4.
Take `Cc1cccc(C)c1NC(=O)[C@@H](C)N` [(R)-TOCAINIDE]: the IC50 is 580 µM in assay [1] and 270 µM in assay [4]. Further, the Activity in assay [2] came out at 1. Moreover, in assay [3], the Ratio stood at 2.1.
For `Cc1cccc(C)c1NC(=O)[C@@H]1CCCN1`, in that order: 230 µM, 44 µM, 5 and 5.2.
Consider `Cc1cccc(C)c1NC(=O)[C@H](C)N` [S-TOCAINIDE], for which the figures for the 50% inhibitory concentration (IC50) in assay [1] and in assay [4] were 520 µM and 220 µM, respectively. Besides, the Activity in assay [2] worked out at 1. Further, the Ratio in assay [3] was 2.4.
In the case of `Cc1cccc(C)c1N(C)C(=O)[C@H]1CCCN1`, the IC50 in assay [1] turned out to be 340 µM; in assay [4] it was 217 µM. Moreover, the Activity in assay [2] amounted to 1. Also, the Ratio in assay [3] turned out to be 1.6.

Broadly, the IC50 is the midpoint of a concentration-inhibition curve.
